{"source": "ChEMBL document CHEMBL1138359", "about": "“Syntheses of nicotinamide riboside and derivatives: effective agents for increasing nicotinamide adenine dinucleotide concentrations in mammalian cells” (J Med Chem, 2007)", "key": {"[1]": {"test": "Cell viability in mouse AB1 cells at 750 uM after 48 hrs by MTT assay relative to control", "format": "cell-based", "settings": "read-out: Activity", "in_short": "(§1)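 Cells grown 24 h, then exposed to 750 µM compound for 48 h. Viability read by MTT assay and given as % of untreated control. Duplicate experiments.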"}, "[2]": {"test": "Cell viability in mouse Neuro 2a cells at 750 uM after 48 hrs by MTT assay relative to control", "format": "cell-based, N2a", "settings": "read-out: Activity", "in_short": "as §1"}, "[3]": {"test": "Cell viability in HEK293 cells at 750 uM after 48 hrs by MTT assay relative to control", "format": "cell-based", "settings": "human, read-out: Activity", "in_short": "as §1"}, "[4]": {"test": "Increase in NAD+ concentration in mouse Neuro 2a cells at 750 uM after 24 hrs by isotope-dilution technique", "format": "functional, N2a"}, "HEK293 [5]": {"tested_on": "HEK293", "test": "Increase in NAD+ concentration in HEK293 cells at 750 uM after 24 hrs by isotope-dilution technique", "format": "functional, Homo sapiens"}, "[6]": {"test": "Cytotoxicity against mouse Neuro 2a cells", "format": "cell-based", "settings": "n2a"}, "HEK293 [7]": {"tested_on": "HEK293", "test": "Cytotoxicity against HEK293 cells", "format": "cell-based", "settings": "human"}, "[8]": {"test": "Increase in NAD+ concentration in mouse AB1 cells at 750 uM after 24 hrs by isotope-dilution technique", "format": "functional"}, "[9]": {"test": "Cytotoxicity against mouse AB1 cells", "format": "cell-based"}, "[10]": {"test": "Increase in NAD+ concentration in mouse AB1 cells at 670 uM after 24 hrs by isotope-dilution technique relative to control", "format": "functional", "in_short": "(§2)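 Cells exposed to 670 µM compound for 24 h. NAD+ was then quantified by an MS-based isotope-dilution method using an 18O standard and expressed relative to untreated controls. All cell experiments were run in duplicate.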"}, "HEK293 [11]": {"tested_on": "HEK293", "test": "Increase in NAD+ concentration in HEK293 cells at 670 uM after 24 hrs by isotope-dilution technique relative to control", "format": "functional, Homo sapiens", "in_short": "as §2"}, "[12]": {"test": "Increase in NAD+ concentration in mouse Neuro 2a cells at 670 uM after 24 hrs by isotope-dilution technique relative to control", "format": "functional, N2a", "in_short": "as §2"}}}
{"smiles": "CCOC(=O)c1ccc[n+]([C@@H]2O[C@H](CO)[C@@H](O)[C@H]2O)c1", "values": [{"measurement": "viability at 48 h, 750 µM", "setting": "[1]", "result": 103, "unit": "%"}, {"measurement": "viability at 48 h, 750 µM", "setting": "[2]", "result": 169, "unit": "%"}, {"measurement": "viability at 48 h, 750 µM", "setting": "[3]", "result": 92, "unit": "%"}]}
{"smiles": "CN(C)C(=O)c1ccc[n+]([C@@H]2O[C@H](CO)[C@@H](O)[C@H]2O)c1", "values": [{"measurement": "viability at 48 h, 750 µM", "setting": "[1]", "result": 132, "unit": "%"}, {"measurement": "viability at 48 h, 750 µM", "setting": "[2]", "result": 35, "unit": "%"}, {"measurement": "viability at 48 h, 750 µM", "setting": "[3]", "result": 78, "unit": "%"}]}
{"smiles": "C=CCNC(=O)c1ccc[n+]([C@@H]2O[C@H](CO)[C@@H](O)[C@H]2O)c1", "values": [{"measurement": "viability at 48 h, 750 µM", "setting": "[1]", "result": 57, "unit": "%"}, {"measurement": "viability at 48 h, 750 µM", "setting": "[2]", "result": 80, "unit": "%"}, {"measurement": "viability at 48 h, 750 µM", "setting": "[3]", "result": 78, "unit": "%"}]}
{"smiles": "COC(=O)c1ccc[n+]([C@@H]2O[C@H](CO)[C@@H](O)[C@H]2O)c1", "values": [{"measurement": "viability at 48 h, 750 µM", "setting": "[1]", "result": 125, "unit": "%"}, {"measurement": "viability at 48 h, 750 µM", "setting": "[2]", "result": 76, "unit": "%"}, {"measurement": "viability at 48 h, 750 µM", "setting": "[3]", "result": 94, "unit": "%"}]}
{"smiles": "O=C(NCCO)c1ccc[n+]([C@@H]2O[C@H](CO)[C@@H](O)[C@H]2O)c1", "values": [{"measurement": "viability at 48 h, 750 µM", "setting": "[1]", "result": 101, "unit": "%"}, {"measurement": "viability at 48 h, 750 µM", "setting": "[2]", "result": 51, "unit": "%"}, {"measurement": "viability at 48 h, 750 µM", "setting": "[3]", "result": 77, "unit": "%"}]}
{"smiles": "CNC(=O)c1ccc[n+]([C@@H]2O[C@H](CO)[C@@H](O)[C@H]2O)c1", "values": [{"measurement": "viability at 48 h, 750 µM", "setting": "[1]", "result": 79, "unit": "%"}, {"measurement": "viability at 48 h, 750 µM", "setting": "[2]", "result": 76, "unit": "%"}, {"measurement": "viability at 48 h, 750 µM", "setting": "[3]", "result": 72, "unit": "%"}]}
{"smiles": "CCOC(=O)c1ccc[n+]([C@@H]2O[C@H](COC(C)=O)[C@@H](OC(C)=O)[C@H]2OC(C)=O)c1", "values": [{"measurement": "Activity", "setting": "[4]", "result": 260, "unit": "%"}, {"measurement": "Activity", "setting": "HEK293 [5]", "result": 160, "unit": "%"}, {"measurement": "Activity", "setting": "[6]", "result": "Non-toxic"}, {"measurement": "Activity", "setting": "HEK293 [7]", "result": "Non-toxic"}, {"measurement": "Activity", "setting": "[8]", "result": 130, "unit": "%"}, {"measurement": "Activity", "setting": "[9]", "result": "Non-toxic"}]}
{"smiles": "O=C(O)c1ccc[n+]([C@@H]2O[C@H](CO)[C@@H](O)[C@H]2O)c1", "values": [{"measurement": "Activity", "setting": "[10]", "result": 1.5, "unit": "%"}, {"measurement": "viability at 48 h, 750 µM", "setting": "[1]", "result": 111, "unit": "%"}, {"measurement": "Activity", "setting": "HEK293 [11]", "result": 1.9, "unit": "%"}, {"measurement": "viability at 48 h, 750 µM", "setting": "[2]", "result": 125, "unit": "%"}, {"measurement": "Activity", "setting": "[12]", "result": 1.7, "unit": "%"}, {"measurement": "viability at 48 h, 750 µM", "setting": "[3]", "result": 92, "unit": "%"}]}
{"smiles": "CCNC(=O)c1ccc[n+]([C@@H]2O[C@H](CO)[C@@H](O)[C@H]2O)c1", "values": [{"measurement": "viability at 48 h, 750 µM", "setting": "[1]", "result": 57, "unit": "%"}, {"measurement": "viability at 48 h, 750 µM", "setting": "[2]", "result": 38, "unit": "%"}, {"measurement": "viability at 48 h, 750 µM", "setting": "[3]", "result": 48, "unit": "%"}]}
{"smiles": "NC(=O)c1ccc[n+]([C@@H]2O[C@H](CO)[C@@H](O)[C@H]2O)c1", "note": "[NICOTINAMIDE RIBOSIDE]", "values": [{"measurement": "viability at 48 h, 750 µM", "setting": "[1]", "result": 123, "unit": "%"}, {"measurement": "viability at 48 h, 750 µM", "setting": "[2]", "result": 107, "unit": "%"}, {"measurement": "viability at 48 h, 750 µM", "setting": "[3]", "result": 111, "unit": "%"}]}
